Assay results from ChEMBL document CHEMBL5329178, “Synthesis and antibacterial activity of 2-benzylidene-3-oxobutanamide derivatives against resistant pathogens” (RSC Med Chem, 2023).
Active and inactive are the calls of the source. The rule behind the calls is not given here.

Columns and labels:
[1] = system: Escherichia coli; assay: Antibacterial activity against Escherichia coli assessed as growth inhibition at 32 ug/mL by whole cell growth inhibition assay relative to control; format: functional; settings: read-out: GI
Procedure, shortened: (§1)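 Primary single-concentration screen at 32 µg/mL, final DMSO ≤1%, duplicate on different plates. Mid-log cultures in cation-adjusted Mueller Hinton broth at 5×10^5 CFU/mL; 37 °C, 18 h, no shaking. OD600 read; % growth inhibition relative to media-only and untreated-bacteria controls on the same plate. Strains: E. coli ATCC 25922, A. baumannii ATCC 19606, S. aureus ATCC 43300 (MRSA).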

[2] = system: Staphylococcus aureus; assay: Antibacterial activity against Staphylococcus aureus assessed as growth inhibition at 32 ug/mL by whole cell growth inhibition assay relative to control; format: functional; settings: read-out: GI; procedure, shortened: as §1
[3] = Octanol/Water partition coefficient, logP of the compound; format: physicochemical
[4] = system: Acinetobacter baumannii; assay: Antibacterial activity against Acinetobacter baumannii assessed as growth inhibition at 32 ug/mL by whole cell growth inhibition assay relative to control; format: functional; settings: read-out: GI; procedure, shortened: as §1
[5] = Cytotoxicity against human HEK293 cells assessed as cell viability at 64 ug/ml relative to control; format: toxicity, cell-based; settings: at 64 µg/mL, read-out: Activity
[6] = Hemolytic activity in RBC (unknown origin) assessed as cell viability at 64 ug/ml relative to control; format: toxicity, cell-based, Erythrocyte; settings: red blood cells (erythrocytes), at 64 µg/mL, read-out: Activity
[7] = Solubility of the compound in water; format: physicochemical; settings: buffer
[8] = system: Staphylococcus aureus; assay: Antibacterial activity against methicillin resistant Staphylococcus aureus assessed as growth inhibition at 16 ug/mL by HIT assay relative to control; format: functional; settings: read-out: GI
Procedure, shortened: (§2)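 A. baumannii ATCC 19606 and MRSA ATCC 43300 were grown overnight in cation-adjusted Mueller Hinton broth at 37 °C, subcultured to mid-log, and added at 5×10^5 CFU/mL to an 8-point, 2-fold dilution series (32–0.25 µg/mL; ≤0.5% DMSO). After 18 h static at 37 °C, OD600 was read. Percent inhibition was taken against media-only and untreated-bacteria wells, in duplicate. MIC was the lowest concentration giving ≥80% inhibition.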

[9] = system: Staphylococcus aureus; assay: Bacteriostatic activity against methicillin resistant Staphylococcus aureus assessed as log reduction in colony forming unit measured after 24 hrs by time kill assay; format: functional
Procedure, shortened: (§3)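 MRSA ATCC 700698 and A. baumannii ATCC 19606 overnight cultures were diluted 1:10,000 in MHB and grown 2 h at 37 °C and 220 rpm to early exponential phase. […] At intervals, aliquots were tenfold serially diluted, plated on MHA and incubated overnight at 37 °C for CFU counts.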

[10] = system: Acinetobacter baumannii; assay: Antibacterial activity against Multi drug resistant Acinetobacter baumannii assessed as growth inhibition at 16 ug/mL by HIT assay relative to control; format: functional; settings: read-out: GI; procedure, shortened: as §2
[11] = system: Acinetobacter baumannii; assay: Bactericidal activity against multi-drug resistant Acinetobacter baumannii assessed as log reduction in colony forming unit measured after 24 hrs by time kill assay; format: functional; procedure, shortened: as §3
[12] = system: Staphylococcus aureus; assay: Antibacterial activity against methicillin resistant Staphylococcus aureus assessed as growth inhibition at 2 ug/mL by HIT assay relative to control; format: functional; settings: read-out: GI; procedure, shortened: as §2
[13] = system: Staphylococcus aureus; assay: Bacteriostatic activity against Staphylococcus aureus ATCC 700698 assessed as log reduction in colony forming unit measured per ml after 24 hrs by time kill assay; format: functional
Procedure, shortened: (§4)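 Time-kill assay in cation-adjusted MHB. Overnight cultures (S. aureus MRSA ATCC 700698; A. baumannii ATCC 19606) diluted 1:10,000, grown 2 h at 37 °C, 220 rpm to early exponential phase. […] Aliquots taken at intervals, tenfold serially diluted, plated on MHA overnight at 37 °C for CFU counts.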

[14] = system: Staphylococcus aureus; assay: Antibacterial activity against methicillin resistant Staphylococcus aureus assessed as growth inhibition at 32 ug/mL by HIT assay relative to control; format: functional; settings: read-out: GI; procedure, shortened: as §2
[15] = system: Acinetobacter baumannii; assay: Antibacterial activity against susceptible Acinetobacter baumannii; format: functional
[16] = system: Staphylococcus aureus; assay: Antibacterial activity against methicillin resistant Staphylococcus aureus assessed as growth inhibition; format: functional, organism-based; procedure, shortened: as §2
[17] = system: Acinetobacter baumannii; assay: Bactericidal activity against Acinetobacter baumannii assessed as log reduction in bacterial count measured after 24 hrs by time kill assay; format: functional; procedure, shortened: as §4
[18] = system: Acinetobacter baumannii; assay: Antibacterial activity against Multi drug resistant Acinetobacter baumannii assessed as growth inhibition at 32 ug/mL by HIT assay relative to control; format: functional; settings: read-out: GI; procedure, shortened: as §2

| SMILES | inhibition of growth at 32 µg/mL [1] [%] | inhibition of growth at 32 µg/mL [2] [%] | logP [3] | inhibition of growth at 32 µg/mL [4] [%] | solubility [7] | other results |
| --- | --- | --- | --- | --- | --- | --- |
| CCc1ccc(/C=C(/C(C)=O)C(N)=O)cc1[N+](=O)[O-] | 25.5 | 82.7 | 1.31 | 27.7 | Soluble | viability at 64 ug/ml [5]: 88.9%; viability at 64 ug/ml [6]: 94.5%; inhibition of growth at 16 µg/mL [8]: 99.2% |
| O=C(/C=C/c1ccccc1)c1ccccc1 [CHALCONE] |  |  | 3.29 |  | Soluble |  |
| CC(=O)/C(=C/c1ccc(OCc2ccccc2)cc1)C(N)=O |  |  | 2.72 |  | Soluble |  |
| CC(=O)/C(=C/c1ccc(C#N)cc1)C(N)=O |  |  | 1.13 |  | Soluble |  |
| CC(=O)/C(=C/c1cccc([N+](=O)[O-])c1)C(N)=O | 51.1 | 83.7 | 1.15 | 98 | Soluble | Activity [9]: >3 log10CFU; inhibition of growth at 16 µg/mL [10]: 98.2%; viability at 64 ug/ml [5]: 93.8%; viability at 64 ug/ml [6]: 96.4%; Activity [11]: >3 log10CFU; inhibition of growth at 2 µg/mL [12]: 99.4%; Activity [13]: 2 log10CFU/ml |
| CC(=O)/C(=C/c1ccccc1Cl)C(N)=O | 66.8 | 98.1 | 1.38 | 58.8 | Soluble |  |
| CC(=O)/C(=C/c1ccc(C)cc1)C(N)=O |  |  | 1.68 |  | Soluble |  |
| COc1cc(/C=C(/C(C)=O)C(N)=O)cc(OC)c1OC |  |  | 1.41 |  | Soluble |  |
| CC(=O)/C(=C/c1cccc(F)c1)C(N)=O |  |  | 1.49 |  | Soluble |  |
| CC(=O)/C(=C/c1ccc(C(F)(F)F)cc1)C(N)=O |  |  | 2.43 |  | Soluble |  |
| COc1cc(/C=C/C(=O)CC(=O)/C=C/c2ccc(O)c(OC)c2)ccc1O [CURCUMIN] |  |  | 3.03 |  | Soluble |  |
| CC(=O)/C(=C/c1ccc([N+](=O)[O-])cc1)C(N)=O | 68.1 | 98.2 | 1.13 | 30.5 | Soluble | viability at 64 ug/ml [5]: 90.6%; viability at 64 ug/ml [6]: 95.1%; inhibition of growth at 2 µg/mL [12]: 98.7%; Activity [13]: 2 log10CFU/ml |
| CCc1ccc(/C=C(/C(C)=O)C(N)=O)cc1 |  |  | 1.99 |  | Soluble |  |
| CC(=O)/C(=C/c1cccc(Br)c1)C(N)=O |  |  | 1.73 |  | Soluble |  |
| CC(=O)/C(=C/c1ccccc1[N+](=O)[O-])C(N)=O |  |  | 1.09 |  | Soluble |  |
| CC(=O)/C(=C/c1ccc2c(c1)OCO2)C(N)=O |  |  | 1.23 |  | Soluble |  |
| CC(=O)/C(=C/c1ccccc1F)C(N)=O | 59.7 | 43.8 | 1.66 | 58.2 | Soluble |  |
| CC(=O)/C(=C/c1ccc(Cl)cc1)C(N)=O | 67.8 | 87.5 | 1.88 | 65.4 | Soluble |  |
| CC(=O)/C(=C/c1ccccc1)C(N)=O |  |  | 1.6 |  | Soluble |  |
| CC(=O)/C(=C/c1cccc(C#N)c1)C(N)=O |  |  | 1.15 |  | Soluble |  |
| COc1cccc(/C=C(/C(C)=O)C(N)=O)c1OC |  |  | 1.3 |  | Soluble |  |
| CC(=O)/C(=C/c1ccccc1Br)C(N)=O | 51.6 | 93.8 | 1.62 | 60 | Soluble | inhibition of growth at 32 µg/mL [14]: 80%; viability at 64 ug/ml [5]: 90.2%; viability at 64 ug/ml [6]: 95.3%; Activity [13]: 2 log10CFU/ml |
| CN[C@H](CC(C)C)C(=O)N[C@H]1C(=O)N[C@@H](CC(N)=O)C(=O)N[C@H]2C(=O)N[C@H]3C(=O)N[C@H](C(=O)N[C@H](C(=O)O)c4cc(O)cc(O)c4-c4cc3ccc4O)[C@H](O)c3ccc(c(Cl)c3)Oc3cc2cc(c3O[C@@H]2O[C@H](CO)[C@@H](O)[C@H](O)[C@H]2O[C@H]2C[C@](C)(N)[C@H](O)[C@H](C)O2)Oc2ccc(cc2Cl)[C@H]1O.Cl [VANCOMYCIN HYDROCHLORIDE] |  |  |  |  |  | MIC [15]: 0.25 µg/mL; growth inhibition (GI) [16]: inactive |
| CC(=O)/C(=C/c1ccc(O)cc1)C(N)=O |  |  | 0.94 |  | Soluble |  |
| CC(=O)/C(=C/c1ccc(Br)cc1)C(N)=O | 51.8 | 83.7 | 1.62 | 53 | Soluble | inhibition of growth at 32 µg/mL [14]: 94.2%; viability at 64 ug/ml [5]: 94.8%; viability at 64 ug/ml [6]: 98.9%; Activity [13]: 2 log10CFU/ml |
| CC(=O)/C(=C/c1ccccc1C#N)C(N)=O | 52.1 | 14.4 | 1.09 | 70.8 | Soluble | log(activity) [17]: >3; inhibition of growth at 32 µg/mL [18]: 50.5%; viability at 64 ug/ml [5]: 97.6%; viability at 64 ug/ml [6]: 92.2% |
